ChEMBL document CHEMBL5360619
The source made the active and inactive calls. No cut-off for these calls is given here.

What was measured:
[1] = molecular target: T1, Cytochrome P450 3A4 (Homo sapiens, UniProt P08684); test: Inhibition of CYP3A4 in human liver microsomes using midazolam as substrate incubated for 10 mins in presence of NADPH by LC-MS/MS analysis; format: ADME, Microsome
Outline: (§1)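 Human liver microsomes 0.2 mg/mL in 100 mM phosphate pH 7.4; compound final 1, 10 and 100 μM (1% DMSO). Substrates: midazolam 5 μM (10 min) or testosterone 50 μM (30 min). Started with NADPH, stopped with ice-cold acetonitrile containing internal standard; LC–MS/MS.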

[2] = molecular target: T1, Cytochrome P450 3A4; test: Inhibition of CYP3A4 in human liver microsomes using testosterone as substrate incubated for 30 mins in presence of NADPH by LC-MS/MS analysis; format: ADME, Microsome; outline: as §1
[3] = test system: RAW264.7; test: Cytotoxicity against mouse RAW264.7 cells assessed as reduction in cell viability at 0.01 to 10 uM incubated for 5 days by SYTO 60 dye based automated high-content fluorescent microscopic analysis; format: toxicity; settings: raw264.7, 120 h, dose 0.01-10 µM, time 5 day
Outline: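 RAW 264.7 cells in RPMI-1640 with 10% heat-inactivated FBS, 20,000 cells/well added to compounds acoustically dispensed from DMSO stocks, DMSO backfill; 5 days at 37 °C, 5% CO2. SYTO 60 staining, four confocal images per well, total cell number counted; dose–response plotted.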

[4] = test system: CYP3A4; test: Selectivity index, ratio of IC50 for CYP3A4 in human liver microsomes using midazolam as substrate to IC50 for antimycobacterial activity against Mycobacterium tuberculosis Erdman; format: toxicity; settings: probe midazolam, read-out: Ratio IC50
[5] = test system: CYP3A4; test: Selectivity index, ratio of IC50 for CYP3A4 in human liver microsomes using testosterone as substrate to IC50 for antimycobacterial activity against Mycobacterium tuberculosis Erdman; format: toxicity; settings: probe testosterone, read-out: Ratio IC50
[6] = Solubility of compound in tween-free sauton's medium; format: physicochemical
[7] = Cytotoxicity against human Calu-3 cells assessed as reduction in cellular ATP level incubated for 72 hrs by celltiter-glo assay; format: toxicity, cell-based; settings: read-out: LD50
Outline: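 Calu-3 cells (DMEM, 10% FBS) plated 10,000/well for 18 h, then medium switched to 2% FBS; eight twofold doses 250 down to […], compounds as imidazole salts in DMSO with IMD/DMSO controls.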

[8] = Therapeutic index, ratio of LD50 for human IMR-90 cells to IC50 for antimycobacterial activity against Mycobacterium tuberculosis Erdman; format: toxicity; settings: read-out: TI
Outline: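 LD50 from 48 h MTT assay in HEK 293, BEAS-2B or IMR-90 cells divided by MABA IC50 against Mtb.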

[9] = test system: Mycobacterium tuberculosis; test: Inhibition of biofilm formation in Mycobacterium tuberculosis Erdman assessed as inhibition of biofilm pellicle formation at 2.5 to 50 uM pretreated for 3 weeks under low oxygen and further treated for 3 weeks under aerated condition in presence of 0.05% tyloxapol by optical density based analysis; format: functional, organism-based; settings: dose 2.5-50 µM, time 6.0 weeks
Outline: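 Pellicle assay with 0.05% tyloxapol added to each well to prevent biofilm; otherwise Sauton's medium inoculated with Mtb plus compound, sealed airtight 3 weeks at 37 °C, 5% CO2, then opened for 3 weeks aerobic.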

[10] = test system: Mycobacterium tuberculosis; test: (§2) Antimycobacterial activity against Mycobacterium tuberculosis H37Rv expressing GFP infected in mouse RAW264.7 cells assessed as inhibition of intracellular mycobacterial growth by measuring reduction in percentage of infected cells incubated for 5 days by SYTO 60 dye based automated high-content fluorescent microscopic analysis; format: functional, organism-based; settings: time 5.0 day
Outline: (§3)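 RAW 264.7 macrophages infected with GFP-expressing H37Rv for 3 h at 37 °C with shaking, washed by centrifugation, then seeded at 20,000 cells/well onto compounds dispensed acoustically from DMSO stocks, DMSO backfill. Incubated 5 days at 37 °C, 5% CO2, stained with SYTO 60, four confocal images per well; percentage of infected cells and bacterial area per infected cell scored. IC50 from dose–response; four replicates.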

[11] = test system: Mycobacterium tuberculosis; test: as §2, with “bacterial area per” for “percentage of”; format: functional, organism-based; settings: time 5.0 day; outline: as §3
[12] = Apparent permeability across apical to basolateral side in human Caco-2 cells at 2 uM by LC-MS/MS analysis; format: ADME, cell-based
Outline: (§4)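 Caco-2 monolayers grown on permeable filters, used day 21. Drug solution 2 μM in prewarmed HBSS applied apical or basolateral, pH 7.4 both sides, 37 °C, stirring 500 rpm; 5 μM enalaprilat as integrity control. Receiver sampled at 30 min, donor sampled for mass balance; LC–MS/MS with warfarin internal standard.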

[13] = Efflux ratio of apparent permeability across […] side in human Caco-2 cells at 2 uM by LC-MS/MS analysis; format: ADME, cell-based; settings: caco-2, 2 µM; outline: as §4

T1 sequence (P08684 whole entry): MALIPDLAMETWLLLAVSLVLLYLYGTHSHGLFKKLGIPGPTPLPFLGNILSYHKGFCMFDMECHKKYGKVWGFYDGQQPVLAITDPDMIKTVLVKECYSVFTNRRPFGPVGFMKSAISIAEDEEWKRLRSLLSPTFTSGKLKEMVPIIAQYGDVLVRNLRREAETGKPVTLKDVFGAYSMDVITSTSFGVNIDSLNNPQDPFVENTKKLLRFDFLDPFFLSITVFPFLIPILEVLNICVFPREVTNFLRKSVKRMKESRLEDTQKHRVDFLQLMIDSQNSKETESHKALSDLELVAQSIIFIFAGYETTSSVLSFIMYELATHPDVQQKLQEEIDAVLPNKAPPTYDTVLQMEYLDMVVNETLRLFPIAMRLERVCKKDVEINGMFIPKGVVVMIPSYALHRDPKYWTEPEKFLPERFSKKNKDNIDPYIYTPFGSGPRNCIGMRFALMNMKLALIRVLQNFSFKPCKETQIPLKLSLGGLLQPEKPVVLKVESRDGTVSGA

| SMILES | IC50 [1] [µM] | IC50 [2] [µM] | Activity [3] | selectivity ratio [4] | selectivity ratio [5] | solubility [6] | further results |
| --- | --- | --- | --- | --- | --- | --- | --- |
| CC(C)(C)c1ccc(-n2cc(-c3cc(=O)n4c(c3C3CC3)SCC4C(=O)O)nn2)cc1 (racemic) | > 100 | > 100 |  |  |  |  |  |
| O=C(O)C1CSc2c(C3CC3)c(Cc3cccc4ccccc34)cc(=O)n21.c1c[nH]cn1 (racemic) |  |  | Non-Toxic | ≥ 16 | ≥ 16 |  |  |
| O=C(O)C1CSc2c(C3CC3)c(CSc3nnc(-c4cccc(C(F)(F)F)c4)o3)cc(=O)n21 (racemic) |  |  |  |  |  | Insoluble |  |
| O=C(O)C1CSc2c(C3CC3)c(-c3cc(-c4ccc5ccccc5c4)no3)cc(=O)n21.c1c[nH]cn1 (racemic) |  |  | Non-Toxic | ≥ 16 | ≥ 16 |  | CC50 at 72 h [7]: > 250 µM; selectivity ratio [8]: 168; inhibition [9]: inactive; Activity [10]: Active; Activity [11]: Active |
| O=C(O)C1CSc2c(C3CC3)c(-c3cc(-c4ccccc4)no3)cc(=O)n21 (racemic) |  |  |  |  |  | Insoluble |  |
| CC(C)(C)c1ccc(-c2nnc(SCc3cc(=O)n4c(c3C3CC3)SCC4C(=O)O)o2)cc1 (racemic) | > 100 | > 100 |  |  |  |  | Papp A→B at 2 µM [12]: 0.88 ×10⁻⁶ cm/s; Ratio [13]: 1.5 |
